Assay outcomes deposited in PubChem by several laboratories.
MsrA inh = inhibits bovine methionine sulfoxide reductase A | purified bovine MsrA, absorbance read-out | inhibition, % at 15.5 µM | 0.75% of 360,000 active; in the data active = inhibition above about 4.5%;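 note: 0% = vehicle wells with enzyme and 100% = reference inhibitor wells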
Rev-erbA mod = Rev-erb alpha (human) modulation; Rev-erbα–FITC-DNA binding, fluorescence polarization, 90 min; P20393; AID 1259318; 0.79% of 370,000 active; activity, % at 10 µM;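 active = activity above about 14%, limit read from the data; passing the limit was not always enough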;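 note: 0% = DMSO wells with 35 nM protein and 100% = DMSO wells with 750 nM protein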
HGIII-sPLA2 inh = Inhibits HGIII-sPLA2 liposome hydrolysis, primary screen; Q9NZ20; QFRET BODIPY PC-A2 liposome hydrolysis, fluorescence; inhibition, % at 12.2 µM; 0.56% of 370,000 active; AID 743126;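 active = inhibition above mean plus 3 SD of compounds lying within the high and low control bounds, cut at about 19% in these data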;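 note: 0% = median of test compound wells and 100% = no enzyme DMSO wells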
bovine MsrA act = bovine methionine sulfoxide reductase A activation | purified bovine MsrA, absorbance read-out | activation, % at 10.6 µM | 0.3% of 360,000 active; in the data active = activation above about 7.5%;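 note: 0% = vehicle and 100% = reference activator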
ARFGAP1 inhibitor = inhibits rat ARF GTPase activating protein 1. Q62848. Arfgap1-stimulated ARF1 GTP hydrolysis, GDP FP detection. inhibition, % at 16.5 µM. 0.26% of 360,000 active. AID 651572;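 active = inhibition above a per-plate limit, mean inhibition of low control wells plus 3 SD, cut at about 25% in these data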;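 note: 0% = DMSO wells with enzyme and 100% = wells lacking Arfgap1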
Target sequence (Q62848 1-136 limits assumed): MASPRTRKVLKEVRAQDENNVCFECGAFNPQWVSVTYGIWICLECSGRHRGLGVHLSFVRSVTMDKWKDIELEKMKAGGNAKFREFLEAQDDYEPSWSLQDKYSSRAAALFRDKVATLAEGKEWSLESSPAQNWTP
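Assay system: purified rat His6-Arfgap1 residues 1-136 (GAP domain); Reagent: human Δ17 ARF1 bound to GTP; Dosing: 16.5 µM single point, 1.26% DMSO; Times: GTP hydrolysis reaction 2 h at 25 °C; Signal: FP, GDP Alexa 633 tracer displaced from anti-GDP antibody, 620/688 nm; Measure: % inhibition from polarization.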
ASAP1 GAP inh = blocks human ASAP1-stimulated Arf1 GTP hydrolysis | GDP FP detection | inhibition, % at 16.5 µM | 0.19% of 360,000 active; in the data active = inhibition above about 25%;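 note: 0% = vehicle with enzyme and substrate and 100% = no enzyme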
Target sequence (Q9ULH1 325-724 limits assumed): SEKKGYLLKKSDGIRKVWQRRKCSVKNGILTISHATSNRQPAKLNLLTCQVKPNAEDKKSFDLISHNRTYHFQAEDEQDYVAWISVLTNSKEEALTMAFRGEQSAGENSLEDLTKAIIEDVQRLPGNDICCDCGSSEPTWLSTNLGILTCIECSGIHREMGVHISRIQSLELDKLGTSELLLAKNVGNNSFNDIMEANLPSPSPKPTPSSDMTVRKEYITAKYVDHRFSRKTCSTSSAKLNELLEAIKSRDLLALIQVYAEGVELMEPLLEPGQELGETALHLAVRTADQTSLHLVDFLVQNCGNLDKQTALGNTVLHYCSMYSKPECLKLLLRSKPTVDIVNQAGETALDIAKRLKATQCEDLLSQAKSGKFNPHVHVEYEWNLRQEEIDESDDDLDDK
Rev-erbA confirm = Rev-erb alpha (human) modulation, hit confirmation | shares compounds with Rev-erbA mod | Rev-erb alpha FITC-DNA binding, fluorescence polarization, 90 min | activation, % at 25 µM | 61% of 3,000 active | AID 1259319;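 active = activation at or above a set limit, or at least 3 SD above the negative control mean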;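 note: 0% = 35 nM protein with DMSO and 100% = 750 nM protein high control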
RORg counter = affects RORgamma DNA binding in a Rev-erb alpha counter-screen; shares compounds with Rev-erbA mod; purified RORgamma protein-FITC-DNA binding, fluorescence polarization; IC50, µM; 8% of 910 active; AID 1259320;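 active = Compounds whose fitted half-maximal concentration for disrupting protein-DNA binding is below 10 micromolar; the record names Rev-erb in its text, so the target is in doubt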
* = called active by the depositor; i = inactive; . = no result given. Shown are actives, neighbours in structure and some others; about 2.7% of the full set was active somewhere.

SMILES	MsrA inh	Rev-erbA mod	HGIII-sPLA2 inh	bovine MsrA act	ARFGAP1 inhibitor	ASAP1 GAP inh	Rev-erbA confirm	others
CCOc1ccc2nc(N/C(N)=N/C(=S)Nc3cccc(C)c3)nc(C)c2c1	-1	35*	1	-1	11	2	37*	RORg counter=>40
COc1ccccc1CN1CC(C(=O)NCc2nc3ccccc3n2C)CCC1=O (stereo not drawn)	1	4	1	-3	8	-4	.
COc1ccc2[nH]c3c(=O)n(Cc4ccc(C(=O)N5CCCCCC5)cc4)c(=S)[nH]c3c2c1	0	41*	5	-3	3	-2	29*
Cn1cc(C2NC(=O)c3ccccc3N2)c2ccccc21 (stereo not drawn)	2	25*	-3	-2	-10	-13	18*
O=C(COc1ccccc1)NC(=S)Nc1ccc2c(c1)Cc1ccccc1-2	1	77*	6	-7	5	3	25*
CCc1nc(SCC(=O)NCCc2ccccc2)c2oc3ccccc3c2n1	0	62*	5	-6	-7	4	69*	RORg counter=>40
Cn1cccc1/C=N/NC(=O)c1cccnc1	3	-3	3	-4	-4	-1	.
COc1ccc(OC)c2c1C(=O)c1ccccc1C2=O	1	-1	-3	.	-19	-13	.
CCCCNc1c(-c2ccc(OC)c(SC(C)CC)c2)nc2cc(C)ccn12 (stereo not drawn)	2	-6	11	-3	7	-3	.
O=C(OCCN1CCN(C2CN(Cc3cn(Cc4ccc([N+](=O)[O-])cc4)nn3)S(=O)(=O)C2)CC1)c1cc2ccccc2o1 (stereo not drawn)	.	0	2	.	.	.	.
O=C(CN1C(=O)C2CCCCN2C(=O)c2ccccc21)N1CCCC1 (stereo not drawn)	.	-5	13	.	.	.	.
NS(=O)(=O)c1ccc(CCNC(=O)c2cc(-c3ccccn3)nc3ccc(Br)cc23)cc1	1	34*	0	-2	-1	-5	30*	RORg counter=>40
COCCNC(=O)CSc1cc(-c2ccccc2)c2ccc(OC)cc2n1	0	3	-12	-3	1	-5	.
CCCCNc1c(-c2ccc(Sc3ccc(OC)cc3)cc2)nc2cc(C)ccn12	2	21*	-4	-3	9	3	11
Cc1c(C(=O)Nc2ccc(Cl)cc2)c2ccccn2c1C(=O)c1ccccc1	1	43*	-3	-3	-8	-1	18*
COCc1cc(C)nc(Nc2ccc(C)cc2C)c1C#N	1	29*	-3	-2	3	5	1
c1ccc2c(c1)nc(N1CCCCC1)c1ccccc12	-1	-1	-2	-2	12	3	.
C#CCNC(=O)C[C@H]1C[C@@]2(C(=O)OC)C(=C[C@H](C3CCCC3)O[C@@H]2C)N(CCc2ccc(OC)c(OC)c2)C1=O	.	2	-3	.	.	.	.
C[C@@H](NC(=O)C[C@H]1CC[C@H]2[C@@H](COc3ccc(NC(=O)Nc4ccccc4)cc3C(=O)N2C)O1)c1ccccc1	.	26*	-19	.	.	.	20*
Cc1ccc(/C=C2\SC(=S)N(CCC(=O)NNC(=O)c3ccccc3O)C2=O)cc1	-1	-2	9	-3	0	-14	.
Cc1cccc(-c2noc(-c3csc([C@@H]4C[C@H](O)[C@@H](CO)O4)n3)n2)c1	1	1	-1	-1	0	7	.
O=C(OCCN1C(=O)c2cccc3c(N4CCOCC4)ccc(c23)C1=O)c1ccc(Cl)cc1Cl	0	260*	0	-5	9	3	206*	RORg counter=4.5*
CCCCn1c(-c2csc3c2CCC(C)C3)n[nH]c1=S (stereo not drawn)	-1	-4	-7	0	-7	10	.
Cc1cc(Br)cn2c(Cc3ccccc3C(F)(F)F)c(-c3cccc(Cl)c3)nc12	0	24*	-4	.	10	3	0
O=C(CN1C(=O)C2CCCN2c2ncc(Cl)cc21)NCc1ccc2c(c1)OCO2 (stereo not drawn)	1	46*	-14	-3	6	-14	36*
SMILES	MsrA inh	Rev-erbA mod	HGIII-sPLA2 inh	bovine MsrA act	ARFGAP1 inhibitor	ASAP1 GAP inh	Rev-erbA confirm	others
Cc1cc(C)c2c(n1)nn1c(N3CCN(c4ccccc4)CC3)cc(C)nc21	0	40*	1	2	6	3	26*
CCn1c(-c2nn(-c3ccc(C)cc3)ccc2=O)n[nH]c1=S	2	-1	9	-6	-2	4	.
O=C(CSc1ccccc1F)NC(=O)NC1CCCC1	0	-3	6	-2	11	-8	.
Cn1nnnc1SCC1=C(C(=O)O)N2C(=O)[C@H](NC(=O)C(O)c3ccccc3)C2SC1 (stereo partly drawn)	.	0	.	.	.	.	.
c1ccc2c(c1)N=C(N1CCN(Cc3ccc4c(c3)OCO4)CC1)c1ccccc1S2	.	0	-7	.	.	.	.
COc1ccc2oc(=O)c(-c3cn4ccc(C)cc4n3)cc2c1	1	76*	5	0	12	-5	14
Fc1ccc2nc(Nc3nc4c(F)cc(F)cc4s3)sc2c1	-1	53*	-2	-2	10	12	41*	RORg counter=>40
CCOC(=O)N1CCN(c2nc(-c3cccs3)cc(C(F)(F)F)n2)CC1	1	22*	2	-3	1	-7	9
CN(C)CCNc1ccc2ncn3c4ccc(O)cc4c(=O)c1c23	0	20*	-20	6	4	4	24*
Cc1cc(C)cc(C(=O)OCCN(C)C2CN(Cc3cn(Cc4ccccc4F)nn3)S(=O)(=O)C2)c1 (stereo not drawn)	.	0	-12	.	.	.	.
CCOC(=O)c1sc(NC(=O)C(C)C)c(C#N)c1C	1	47*	8	-5	-11	-9	26*
CCN(CC)S(=O)(=O)c1ccc2[nH]cc(C(=O)NCCN3CCCCC3C)c(=O)c2c1 (stereo not drawn)	0	-4	-9	-9	14	4	.
Cc1cc(C)n2nc(-c3ccc(Cl)cc3)cc2n1	-1	65*	-12	-1	2	4	52*	RORg counter=>40
CC(=NN=C(C)c1ccc(O)cc1)c1ccc(O)cc1	2	-1	5	-6	-7	-4	.
O=C(Nc1nc(-c2ccc(F)cc2)cs1)c1ccc(N2C(=O)CCC2=O)cc1	1	4	-5	-1	9	0	.
